Calb FLC = C. albicans growth inhibition with fluconazole, primary screen, CaCi-2 strain, Alamar Blue fluorescence; C. albicans CaCi-2 (fluconazole-resistant clinical isolate) + fluconazole, 48 h; growth inhibition, % (concentration not given with the values); hit rate 0.57% among 300,000;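 active = growth inhibition above about 58% in most replicates, limit read from the data, passing the limit was not always enough; inconclusive = exactly half the replicates above a set limit; inactive = most replicates below a set limit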;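 also: all wells also contain fluconazole at 8 µg/ml as a sub-toxic cotreatment; 0% = median of DMSO wells and 100% = median of geldanamycin control wells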
CSC inhib = cancer stem cell viability inhibitors, primary screen, luminescence; cancer stem cell-like cells viability; inhibition, % at 7.5 µM; hit rate 1.1% among 300,000; in the data active = inhibition above about 75%; inconclusive = no clear call, values can overlap the other calls; tested in HMLE shEcad cells
T cruzi repl = inhibitors of intracellular T. cruzi growth, primary screen, luminescence, NIH3T3 host cells. hit rate 1.4% among 300,000. inhibition, % (test concentration not listed). AID 1885, 2009. T. cruzi beta-gal in NIH3T3, 90 h;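 active = mean inhibition across valid replicates above about 55%, limit read from the data; inconclusive = mean below that limit but half or more replicates reach it; inactive = mean below it, under half of replicates reach it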;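 also: signal also drops with host cell toxicity which is not excluded here; 0% = plate median of DMSO wells and 100% = zero luminescence signal; higher percent means less beta-gal luminescence so fewer parasites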
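System: Mouse NIH/3T3 fibroblasts infected with β-gal-expressing T. cruzi Tulahuen C4 | Quantity: NIH/3T3 cells, 5,000 per well | Reagent: 5000 reporter trypomastigotes per well | Dosing: Compound pinned at 50 nL/well, DMSO | Schedule: 3 h host attachment, then at least 90 h co-culture | Detection: GalScreen luminescence, 60 min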
Beta apoptosis = inhibitors of cytokine-induced beta cell apoptosis, primary screen, luminescence; INS-1E cytokine-induced death, ATP luminescence, 48 h; percent of positive-control rescue, neutral wells zero; protection from apoptosis, % (no concentration beside the values); hit rate 0.8% among 300,000;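 active = Every replicate reaches about 75%, or at least half do and their mean reaches it too, limit read from the data; inconclusive = At least half of replicates reach the limit but their mean does not; inactive = Under half of replicates reach the limit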;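 also: 0% = cytokine-treated negative control wells and 100% = positive control rescue; higher means more ATP so stronger rescue from cytokine killing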
Mdm2-MdmX inh = inhibitors of human Mdm2-MdmX association, primary screen, cell-based, luminescence, split luciferase, SaOS-2, uHTS; Protein Mdm4 (Homo sapiens) + E3 ubiquitin-protein ligase Mdm2 (Homo sapiens), …; SaOS-2 split-luciferase Mdm2/MdmX complementation; inhibition, % at 8 µM; hit rate 3% among 330,000; AID 485346, 2010;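 active = inhibition of at least 50% at 8 µM in the primary screen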
Target sequence (O15151 whole entry, looked up): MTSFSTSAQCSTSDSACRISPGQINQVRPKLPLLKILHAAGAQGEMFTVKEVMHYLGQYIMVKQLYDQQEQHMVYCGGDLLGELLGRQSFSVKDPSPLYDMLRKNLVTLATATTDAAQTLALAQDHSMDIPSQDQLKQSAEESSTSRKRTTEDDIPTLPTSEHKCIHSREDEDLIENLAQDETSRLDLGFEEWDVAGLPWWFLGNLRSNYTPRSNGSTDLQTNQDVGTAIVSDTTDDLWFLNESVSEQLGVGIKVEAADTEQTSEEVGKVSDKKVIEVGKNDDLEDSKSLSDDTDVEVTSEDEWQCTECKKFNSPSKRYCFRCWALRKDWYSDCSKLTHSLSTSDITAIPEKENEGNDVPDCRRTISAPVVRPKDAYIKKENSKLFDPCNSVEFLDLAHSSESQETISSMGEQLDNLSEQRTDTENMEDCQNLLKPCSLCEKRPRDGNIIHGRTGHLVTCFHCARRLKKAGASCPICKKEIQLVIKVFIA
Target sequence (Q00987 whole entry, looked up): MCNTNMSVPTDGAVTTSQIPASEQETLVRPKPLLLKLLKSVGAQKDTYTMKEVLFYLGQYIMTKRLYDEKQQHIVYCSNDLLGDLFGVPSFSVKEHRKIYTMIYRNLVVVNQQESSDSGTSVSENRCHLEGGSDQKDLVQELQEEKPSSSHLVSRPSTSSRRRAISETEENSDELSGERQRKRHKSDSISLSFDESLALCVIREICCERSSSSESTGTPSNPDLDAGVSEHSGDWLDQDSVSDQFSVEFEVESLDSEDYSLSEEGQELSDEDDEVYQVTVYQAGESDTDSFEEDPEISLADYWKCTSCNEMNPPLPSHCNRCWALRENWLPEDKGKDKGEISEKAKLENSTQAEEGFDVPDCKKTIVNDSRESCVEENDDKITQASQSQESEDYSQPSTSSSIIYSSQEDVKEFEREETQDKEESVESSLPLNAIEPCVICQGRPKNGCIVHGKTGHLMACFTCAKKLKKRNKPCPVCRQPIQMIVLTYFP
SKKanGAS inh = S. pyogenes SKKanGAS growth inhibitors in kanamycin, primary screen, streptokinase expression inhibitor project, SKKanGAS strain, BacTiter-Glo luminescence | hit rate 1.3% among 300,000 | 6 h | inhibition, % at 7.5 µM;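 active = mean replicate score, as percent of positive control median, at least 50; inconclusive = mean below 50 but one replicate at or above 50; inactive = mean and every replicate below 50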;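 also: strain carries kanamycin resistance gene driven by streptokinase promoter and grows in 40 µg/ml kanamycin; loss of luminescence reflects streptokinase promoter inhibition or plain growth inhibition; 0% = median of DMSO wells and 100% = positive control at its reference dose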
Active calls of the source: *; ? = inconclusive; / = no result given. Hits are enriched below; roughly 5.7% of the tested compounds scored in any of these assays.

SMILES	Calb FLC	CSC inhib	T cruzi repl	Beta apoptosis	Mdm2-MdmX inh	SKKanGAS inh
Cc1cccc(NC2=NC(C)(C)N=C(N)N2)c1	0	/	-54	3	34	111*
CN1/C(=C/C(=S)NC(=O)C2(C)CC2(Cl)Cl)C(C)(C)c2ccccc21 (stereo not given)	-1	9	55*	49	35	28
Cc1ccc(NC(=O)CNCc2ccccc2Cl)cc1S(=O)(=O)N(C)C	-4	-5	14	6	-7	1
NCCS(=O)(=O)NC1CCCCC1	-24	-1	-6	-2	8	66*
O=[N+]([O-])c1cc(S(=O)(=O)Nc2ccccc2)ccc1-n1nnc2ccccc21	14	8	9	-1	26	-2
O=C(CCCl)N(Cc1nc2ccccc2c(=O)[nH]1)Cc1cccs1	56*	-14	-12	2	25	-4
COc1ccc(C(CC(=O)N2CCCC(C)C2)c2c(OC)cc(OC)c3c(-c4ccccc4)cc(=O)oc23)cc1 (stereo not given)	9	6	30	1	15	67*
CCOC(=O)c1cnc(SCC(=O)Nc2ccc(N3CCOCC3)c(Cl)c2)nc1N	8	5	11	0	13	0
COc1cccc(/C=N/Nc2cc(Cl)nc(C)n2)c1O	-14	2	-3	11	-14	-1
Cc1cc(Br)ccc1NC(=O)CNC(=O)c1cnn(C)c1	/	-4	/	-2	21	/
O=C(c1ccc(CSc2nc3ccncc3[nH]2)cc1)N1CCN(c2cccc(Cl)c2)CC1	-9	8	55*	66	39	12
CCOc1ccc2oc(C(=O)NC3CCN(Cc4ccccc4)CC3)c(C)c2c1	13	13	61*	-8	28	0
O=C1c2ccccc2C(=O)N1CC(O)COc1ccccc1Cl (stereo not given)	-2	-7	-1	/	8	1
Cc1ccc(C)c(NC(=O)c2cc3c([nH]c4ccccc43)c(C)n2)c1	0	-25	0	-1	14	6
CCOC(=O)c1c(NC(=O)c2cc(-c3ccc(Cl)s3)nc3ccccc23)sc(C(N)=O)c1C	-6	14	-18	77*	/	1
Cn1cccc1/C=C1\SC(=S)N(Nc2ccccc2)C1=O	7	92*	64*	15	17	1
Cc1noc(C)c1CSCC(=O)Nc1ccccc1N1CCCCC1	10	-13	11	/	3	0
CC(=O)Nc1nc(S(=O)(=O)c2ccc(C)cc2)c(Cl)s1	-23	/	-1	-5	18	-2
O=C(Cn1ccc2cc(S(=O)(=O)N3CCCC3)ccc21)NCCc1ccccc1	-19	-2	-24	2	13	-6
O=C(c1cc(-c2cccs2)nc2ccccc12)N1CCN(c2ccccc2O)CC1	22	-2	7	4	24	68*
O=c1c2ccccc2c(C=Nc2ccc(O)cc2)c(O)n1Cc1ccccc1	4	22	44	7	-71	67*
CN(c1ccc(OCC(=O)OCC(=O)Nc2ccc(OC(F)F)cc2)cc1)S(=O)(=O)c1cccs1	/	-1	/	-5	-4	/
CCOc1ccc(NC(=O)CCNC(=O)Cn2ccc3ccccc3c2=O)cc1	11	-8	3	-4	28	1
CN1CCc2c(sc3c2c(=O)n(-c2ccccc2)c2nnc(SCc4ccc(Cl)cc4)n32)C1	-1	-55	61*	2	29	17
COc1ccc(NC(=O)NCCCN2CCC(Cc3ccccc3)CC2)cc1	-10	8	6	7	10	2
SMILES	Calb FLC	CSC inhib	T cruzi repl	Beta apoptosis	Mdm2-MdmX inh	SKKanGAS inh
O=C(Nc1ccccc1)c1ccc(Nc2c([N+](=O)[O-])cc([N+](=O)[O-])c3ccccc23)cc1	12	-3	66*	22	47	2
Cc1ccc(C(=O)NNC(=O)c2csc(N3CCOCC3)n2)s1	4	-8	10	-3	21	-3
Cc1cc(N2CCC(C)CC2)nc(-n2nc(C)cc2C)n1	?	-9	27	64	16	95*
CCOC(=O)c1sc(NC(=O)c2ccccc2C(=O)O)c(C(=O)OCC)c1C	3	-1	-6	4	-9	1
O=C(Nc1ccc(Oc2cccnc2)cc1)c1ccc([N+](=O)[O-])cc1	16	/	-13	18	3	12
CCOC(=O)Cc1c(C)nc2c(-c3cccc(Br)c3)c[nH]n2c1=O	-12	-12	-6	18	35	95*
O=C(NC1CCCc2ccccc21)c1c(F)cccc1Cl (stereo not given)	-7	-3	2	3	11	-4
CN(C)CCN(C(=O)/C=C/c1cccs1)c1nc2ccc(Br)cc2s1	6	20	28	7	27	-1
N#C/C(=C/c1ccc(N2CCCCCC2)o1)c1cccc(F)c1	4	/	66*	10	50	-4
NNC(=O)c1ccc(N2CCc3ccccc32)c([N+](=O)[O-])c1	14	12	-1	-6	-16	14
COC(=O)CCN(C(=O)c1cc([N+](=O)[O-])cc([N+](=O)[O-])c1)c1ccccn1	-3	-13	65*	-2	-17	4
COc1ccc(NC(=O)c2c(OC)cccc2OC)c(OC)c1	45	-3	59*	15	17	4
Cc1[nH]ccc(=O)c1OCc1c(Cl)cccc1Cl	-5	-19	-2	/	9	-1
c1ccc(-c2cnnn2-c2ccccc2)cc1	-1	-9	-7	-7	-15	-3
O=C(Cc1cn(-c2ccccc2)nc1-c1ccccc1)N1CCCCC1	1	/	13	0	31	3
O=C(c1cc(-c2ccccc2Cl)nc2ccccc12)N1CCN(c2ccccn2)CC1	/	9	/	98*	-22	/
COc1ccccc1NC(=S)NC1CCCCCCCCCCC1	-2	20	54	77*	50	12
NNC(=O)c1nn(-c2ccc(Cl)cc2)cc1O	-5	-9	15	75*	13	-1
O=S(=O)(Nc1nc(-c2ccccc2)cs1)c1cc(Cl)ccc1Cl	96*	41	1	1	19	34
Cc1ccc2nc(N(CCCN(C)C)C(=O)CN3C(=O)c4ccccc4C3=O)sc2c1	0	-12	61*	2	7	0

Compound activity from PubChem.
